Measured values of several laboratories.
Each line is one published result; the experiments were not run side by side.
Cell line: HCT-116
Effect on: cell growth or viability

COc1cc(C=NNC(=O)c2nc3ccccc3s2)ccc1O  cell death (MTT; 100 µM, 48 h): 44.6%
CCOc1ccc(C(=O)CC(SCc2ccc(Cl)cc2)C(=O)OC)cc1 (stereo not drawn)  EC50 (MTT; 48 h): 70 µM
Nc1nc2ccc(-c3c/c(=N\c4ccccc4NC(=O)C4CCNC4)c4ccccc4o3)cc2o1 (stereo not drawn)  inhibition (CCK-8; 1 µM): 62.6%
CCc1ccc(N=C2C(=O)Nc3ccccc32)cc1  IC50 (MTT; 48 h): 64.7 µM
COc1cccc2c1C(=O)c1c(O)c3c(c(O)c1C2=O)C[C@@](O)(C(=O)CO)C[C@@H]3O[C@H]1C[C@H](N)[C@H](O)[C@H](C)O1  IC50 (MTT; 24 h): 10.5 µM
COc1cc(N=C2C(=O)N(Cc3ccccc3)c3ccccc32)cc(OC)c1  IC50 (MTT; 48 h): 8.73 µM
CCOc1ccc(-c2cc(C(=O)O)c(-c3ccc(Cl)cc3)o2)cc1  EC50 (MTT; 48 h): 78 µM
O=C1C(=Nc2ccc(Cl)cc2Br)c2ccccc2N1Cc1ccc([N+](=O)[O-])cc1  IC50 (MTT; 48 h): 24.9 µM
Oc1cccc(-c2nc(N3CCOCC3)c3oc4ncccc4c3n2)c1  inhibition (CCK-8; 1 µM): 12.5%
O=c1[nH]cc(F)c(=O)[nH]1  cell death (MTT; 100 µM, 48 h): 84.6%
O=C1Nc2ccccc2C1=Nc1ccc(Cl)cc1  IC50 (MTT; 48 h): > 100 µM
C[C@H](N)C(=O)Nc1ccccc1/N=c1\cc(-c2ccc3c(c2)OCCO3)oc2c([N+](=O)[O-])cccc12  inhibition (CCK-8; 1 µM): 12.7%
COc1cccc2c1C(=O)c1c(O)c3c(c(O)c1C2=O)C[C@@](O)(C(=O)CO)C[C@@H]3O[C@H]1C[C@H](N)[C@H](O)[C@H](C)O1  IC50 (MTT): 4.12 µg/mL
NCCC(=O)Nc1ccccc1/N=c1\cc(-c2ccc3c(c2)OCO3)oc2ccccc12  inhibition (CCK-8; 1 µM): 10.8%
COc1ccc(C=NNC(=O)c2nc3ccccc3s2)cc1O  cell death (MTT; 100 µM, 48 h): 33.5%
